Tests used:
[1] = folding enthalpy; higher = less favourable; fluorescence melt of hairpins on a sequencing array, two-state fit; settings: sodium 0.088 M
Procedure, shortened: (§1)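 Melting temperature and folding enthalpy were obtained by bootstrapped two-state fitting. Fits used Cy3 fluorescence of library hairpins with annealed Cy3 and quencher oligos on a sequenced MiSeq flow cell, imaged in 50 mM Na-HEPES pH 8.0, 25 mM NaCl in 2.5 °C steps up to 60 °C and normalised to pre-quench Cy3 and control constructs. Four replicates were combined by inverse-variance weighting, and fitted temperatures were raised by 9.35 °C to match UV melts.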

[2] = melting temperature; fluorescence melt of hairpins on a sequencing array, two-state fit, raised by 9.35 °C to match UV melts; settings: sodium 0.088 M
Procedure, shortened: as §1

Sequence | folding enthalpy [1] [kcal/mol] | Tm [2] [°C]
AGTCGGAAACGACT (((((....))))) | -20.1 | 54.3
GATCGTCTAAACGATC ((((((....)))))) | -43 | 56.1
GCTCATGGAAACACGAGC ((((.((....)).)))) | -38.1 | 42.6
GAAAGAGCGAAAGCTTTC (((..(((....)))))) | -13.8 | 32.5
GTAAACGGAAACGTTCAC ((.((((....)))).)) | -23.6 | 32.4
GGCGCCGAAAGGCATGCC ((((((....)))..))) | -19.2 | 59.7
GTGAGAGAAATCTCAC ((((((....)))))) | -32.4 | 51.7
GATCGCCTGGCGATC ((((((...)))))) | -35.7 | 67.9
GATCAGAAGACTGATC ((((((....)))))) | -29.1 | 44.9
GATCCAAATGTGGATC ((((((....)))))) | -33.8 | 48.5
GATCAAAGTGTTGATC ((((((....)))))) | -29.6 | 42.4
GAGGTGGGAAACCATCTC (((.(((....))).))) | -31.3 | 47.7
GCCTCGCGAAAGCATGGC (((..((....))..))) | -18.4 | 53.3
GATCTCGGAGAGATC ((((((...)))))) | -33.3 | 67.4
GGTTGCGAAAGCAGAACC ((((((....)))..))) | -19.8 | 47.5
GCGTACCACGC ((((...)))) | -24.7 | 55.9
GCTTTGGGAAACCAAAGC (((((((....))))))) | -47.1 | 65
GCACTGCGAAAGCACCGC ((..(((....)))..)) | -9.03 | 29.5
GATCACCCGGGTGATC ((((((....)))))) | -51.9 | 59
ACGATGAAAATCGT (((((....))))) | -19 | 51
GTCACAGGAAACTACGAC (((..((....))..))) | -21.8 | 28.4
GGGGTAGGAAACTACTCC ((.((((....)))).)) | -30.1 | 47.6
GCGATAGGAAACTGTCGC ((((.((....)).)))) | -50.7 | 54.5
GTCACTGGAAACAGTGAC (((((((....))))))) | -46.7 | 63

Sequence | folding enthalpy [1] [kcal/mol] | Tm [2] [°C]
GGCTTGCGAAAGCATGCC (((.(((....))).))) | -31.4 | 66.6
GCGTTTCACGC ((((...)))) | -34.8 | 59.1
GGCTACGAAAGTAATGCC ((((((....)))..))) | -22.6 | 46.9
CGACCGGAAACGGAATCG ((((((....)))..))) | -14.3 | 35.7
GCTCTCGAAAGAGTCAGC ((((((....)))..))) | -14.7 | 32.9
GAAATCGGAAACGGTTTC ((((.((....)).)))) | -31.6 | 46.5
GTGCTCGAAAGAGATCAC ((((((....)))..))) | -13.6 | 30.9
GATCTGTAGTCAGATC ((((((....)))))) | -35.5 | 49.1
GCGGATTCCCGC ((((....)))) | -20.8 | 55
GCAGTCCCGAAAGGGTGC (((..(((....)))))) | -15.3 | 43.5
GATAGCCGAAAGGCGATC (((.(((....))).))) | -17.9 | 58.8
GACTTACGAAAGTATGTC (((.(((....))).))) | -32.9 | 47.8
GGATGCGAAAGCAGGTCC ((((((....)))..))) | -11.8 | 37.7
GCCACTGGAAACAGCGGC (((.(((....))).))) | -42.6 | 52.9
CGCGGAAGTATCCGCG ((((((....)))))) | -37.9 | 69
GATCGCTGAGGCGATC ((((((....)))))) | -38.1 | 68.5
GCAACCGAAAGGTGTGC ((((((....))).))) | -23.2 | 52.4
GATCAGTCGCCTGATC ((((((....)))))) | -57.2 | 51.5
GTTGCGGGAAACCGTAGC (.(.(((....))).).) | -24.5 | 36.1
GTTCCCGAAAGGGTAAC ((((((....))).))) | -17.6 | 40.9
GCGGTGAGCCGC ((((....)))) | -23 | 66.8
GATCATATTATGATC ((((((...)))))) | -35.9 | 48.6
GCTACGGGAAACCGCAGC (((.(((....))).))) | -41.7 | 49.7
GCGGCACCCCGC ((((....)))) | -24.8 | 53.8

Sequence | folding enthalpy [1] [kcal/mol] | Tm [2] [°C]
GGGTACGAAAGTAATCCC ((((((....)))..))) | -20.7 | 39
GGGTGCGGAAACGTGCCC (((..((....))..))) | -39.8 | 57.3
GGAGATGGAAACATCTCC (((((((....))))))) | -38 | 65
GATCATACAATGATC ((((((...)))))) | -39.5 | 48.4
GATCTGTTGTCAGATC ((((((....)))))) | -37.1 | 50.9
GGATGCCGAAAGGCTTCC (((.(((....))).))) | -28.6 | 60.3
GCCACCGGAAACGATGGC ((((.((....)).)))) | -44 | 52.6
GGTTTCGGAAACGAAATC (.(((((....))))).) | -25.1 | 48
AACTTGAAAAAGTT (((((....))))) | -14.2 | 30.4
GAAGCCGGAAACGGCTCC (.(((((....))))).) | -9.15 | 46.8
GGTGCTGGAAACAACACC ((((.((....)).)))) | -37.6 | 46
GTTCGCGGAAACGTGAAC ((((.((....)).)))) | -37.7 | 56.8
GAGCCAGGAAACTGGTTC ((.((((....)))).)) | -29.9 | 49.4
GATCTTCAAAAAGATC ((((((....)))))) | -27.3 | 40.4
GATGTCGGAAACGACACC (.(((((....))))).) | -11.4 | 40.4
GCCCCCGAAAGGGTGGGC ((((((....)))..))) | -27.8 | 63.2
GCGACCGAAAGGTTCCGC ((((((....)))..))) | -18.8 | 43.5
GATGAGCGAAAGCTATC (((.(((....)))))) | -14.7 | 35.1
CGGACGGAAACGTACCG ((((((....))).))) | -24.2 | 47.5
GATTGACGAAAGTCGATC (((.(((....))).))) | -29.6 | 54.2
GATCATGGACATGATC ((((((....)))))) | -40.7 | 54.3
GCACACGAAAGTGTCTGC ((((((....)))..))) | -15.3 | 42
GAGTCTGGAAACGGACTC (((((.(....).))))) | -40.4 | 52.3
CTCCTGAAAAGGAG (((((....))))) | -20.3 | 51.2

Sequence | folding enthalpy [1] [kcal/mol] | Tm [2] [°C]
GGTCACACGAAAGTGACC (((..(((....)))))) | -35.5 | 58.2
GCCAGTCGAAAGACGGGC (((.(((....))).))) | -35 | 68.6
GCTATGCGAAAGCTTCGC ((.(.((....)).).)) | -14.2 | 41.5
GTCCGCCGAAAGGCTGAC (((.(((....))).))) | -21.9 | 57.3
GATCCTACCTAGGATC ((((((....)))))) | -31.6 | 53
GGAGCGCGAAAGCGTCC (((.(((....)))))) | -13.9 | 52.1
GTTGTTGGAAACAACAGC (.(((((....))))).) | -13.2 | 52.8
GCACCACGAAAGTGCTGC (((.(((....))).))) | -25.2 | 50.5
GCGTAGCCGAAAGGCCGC (((..(((....)))))) | -16.8 | 58
GCCATCGAAAGATTTGGC ((((((....)))..))) | -24.1 | 41.3
GATCGGTTGCCGATC ((((((...)))))) | -28.6 | 59.1
GGTAGCGAAAGCTGACC ((((((....))).))) | -17.2 | 49.7
GATCAACTTATTGATC ((((((....)))))) | -35.4 | 43
GTGGTAGGAAACTGTCAC (((..((....))..))) | -17.3 | 32.9
GTCGAACGAAAGTTAGAC (((.(((....))).))) | -33.1 | 52.6
GATCTCGGAAACGAGATC (((((((....))))))) | -45.5 | 64.3
GATCCAATAGTGGATC ((((((....)))))) | -30.8 | 46.6
GCAATGCGAAAGCACGGC ((..(((....)))..)) | -19.9 | 36.3
CGCACTCGGAAACGAGCG (((..(((....)))))) | -14.1 | 39.9
GCCAGGCGAAAGCTTAGC ((.(.((....)).).)) | -10.9 | 32.3
GATCGCCGCCGCGATC ((((((....)))))) | -36 | 66.6

— the array DNA melting data of Ke et al. (doi:10.1101/2024.01.08.574731)
